# DSG3 Ab inh: inhibitors of pemphigus antibody binding to DSG3, primary screen, biochemical, bead-based, flow cytometry, scFv-GFP | AID 588358, 2011 | binding (percent of control), % at 10 µM | DSG3-coupled beads, scFv-anti-DSG3-GFP binding; active compounds read low | 310,000 tested, 0.48% active | Desmoglein-3 (Homo sapiens), P32926;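 active means binding more than 3 SD below its plate's average and above zero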;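 further: hits lower antibody fragment binding to DSG3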
# Target sequence (P32926 whole entry, looked up, the tested form may be a part): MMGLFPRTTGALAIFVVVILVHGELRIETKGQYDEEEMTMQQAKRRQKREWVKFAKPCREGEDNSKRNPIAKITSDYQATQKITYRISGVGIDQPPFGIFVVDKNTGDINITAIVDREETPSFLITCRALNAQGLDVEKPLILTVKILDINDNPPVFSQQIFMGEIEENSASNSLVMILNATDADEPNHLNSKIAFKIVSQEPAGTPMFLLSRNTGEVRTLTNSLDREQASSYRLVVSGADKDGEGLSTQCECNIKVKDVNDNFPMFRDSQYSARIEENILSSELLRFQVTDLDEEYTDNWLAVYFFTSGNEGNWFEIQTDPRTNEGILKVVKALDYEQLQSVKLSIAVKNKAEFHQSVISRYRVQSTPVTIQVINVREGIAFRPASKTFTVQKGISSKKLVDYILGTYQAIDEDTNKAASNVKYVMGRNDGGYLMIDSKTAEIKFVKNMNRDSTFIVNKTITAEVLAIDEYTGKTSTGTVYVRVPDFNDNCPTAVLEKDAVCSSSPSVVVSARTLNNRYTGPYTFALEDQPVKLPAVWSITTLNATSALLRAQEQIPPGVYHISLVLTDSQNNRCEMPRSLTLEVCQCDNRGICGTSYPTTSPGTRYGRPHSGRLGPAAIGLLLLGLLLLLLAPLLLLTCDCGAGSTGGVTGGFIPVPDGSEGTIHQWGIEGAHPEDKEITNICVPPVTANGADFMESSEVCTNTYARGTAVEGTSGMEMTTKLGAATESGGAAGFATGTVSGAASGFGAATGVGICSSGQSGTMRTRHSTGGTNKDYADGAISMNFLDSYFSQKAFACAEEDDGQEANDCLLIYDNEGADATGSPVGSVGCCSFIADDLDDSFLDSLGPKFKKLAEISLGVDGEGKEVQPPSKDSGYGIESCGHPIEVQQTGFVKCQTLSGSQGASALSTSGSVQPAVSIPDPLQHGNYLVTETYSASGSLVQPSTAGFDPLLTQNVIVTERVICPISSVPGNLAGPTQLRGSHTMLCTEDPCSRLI
# TRPC4 block: inhibitors of mouse TRPC4 channel, primary screen, Fluo4 calcium, HEK293 TRPC4beta/mu-opioid cells | AID 2247, 2010 | DAMGO-evoked Fluo4 calcium flux; active compounds read low | B-score at 10 µM | 300,000 tested, 0.39% active | Short transient receptor potential channel 4 (Mus musculus), Q9QUQ5;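 active means B-score over 3 SD under the library average, no early fluorescence shift, positive overall ratio signal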
#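 Assay system: Stable TRPC4beta/mu-opioid receptor HEK293 cells | Reagent: DAMGO in two steps, submaximal then maximal | Compound dosing: Single concentration per test compound | Signal: Fluo4 Ca2+ flux fluorescence | Evaluation: Per-well B score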
# TRPC6 inh: mouse TRPC6 channel inhibitors, primary screen, cell-based, HEK293, membrane potential dye; B-score at 10 µM; ACh-evoked depolarization; active compounds read low; 310,000 tested, 1.1% active;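 active means B-score under library mean minus 3 SD, initial fluorescence not abnormally high, positive integrated signal ratio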;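 further: B-score derived from integrated fluorescence ratio over the kinetic read; more negative B-score means stronger inhibition of depolarization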
# TRPC4 agonist: activators of mouse TRPC4 channel, primary screen, Fluo4 calcium, HEK293 TRPC4beta/mu-opioid cells | B-score at 10 µM | 310,000 tested, 0.49% active | Fluo4 calcium fluorescence; active compounds read high;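 active means B-score above 5 SD of library B-scores, and initial fluorescence ratio not above library mean plus 5 SD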;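 further: positive B-score marks a calcium rise read as TRPC4 activation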
#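 Material: TRPC4beta and mu-opioid receptor HEK293 stable cells | Incubation: 45 min room-temperature Fluo4 loading, 110 s read | Detection: Kinetic Fluo4 calcium fluorescence | Measure: Integrated baseline-normalised fluorescence ratio, converted to per-well B score | Benchmarks: Low control buffer alone, high control maximal DAMGO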
# TRPC6 act: mouse TRPC6 channel activators, primary screen, cell-based, HEK293, membrane potential dye; B-score at 10 µM; HEK293-TRPC6 membrane potential dye fluorescence; active compounds read high; AID 2550, 2010; Short transient receptor potential channel 6 (Mus musculus), Q61143; 310,000 tested, 0.13% active;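 active means B-score of the integrated fluorescence ratio above library mean plus 3 SD, and starting fluorescence ratio within library mean plus 5 SD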;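 further: higher score means more depolarization so channel activation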
# TRPC4 PAM: positive allosteric modulators of TRPC4, primary screen, cell-based, mouse TRPC4beta, HEK293 mu-opioid, Fluo-4 calcium | B-score at 10 µM | 310,000 tested, 0.42% active | Short transient receptor potential channel 4 (Mus musculus), Q9QUQ5 | DAMGO EC20, Fluo-4 Ca2+ flux; active compounds read high;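 active means B-score of calcium response area above 5 SD of library B-scores, with initial fluorescence ratio within 5 SD of library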;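 further: B-score of integrated fluorescence ratio over time as area under calcium response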
# The depositor's hits bear a star; i = inactive; . = not tested or not shown; ! = repeats disagree. Hits are enriched below; roughly 2.5% of the tested compounds scored in any of these assays.
SMILES,DSG3 Ab inh,TRPC4 block,TRPC6 inh,TRPC4 agonist,TRPC6 act,TRPC4 PAM
CC1(C(=O)NC(=S)NNC(=O)c2ccncc2)CCCCC1,101,i,i,97*,i,i
Cc1ccc(S(=O)(=O)NCc2ccco2)cc1C,102,i,i,i,i,i
CN(CCOc1ccc(Br)cc1)CC(O)c1ccccc1 (configuration not stated),104,i,i,149*,i,i
CN(C(=O)c1cccc(NC(=O)Cc2ccc([N+](=O)[O-])cc2)c1)C1CCCCC1,98,.,.,.,.,.
CCOC(=O)C1(CCc2ccccc2)CCN(Cc2ccc(OC)cc2)CC1,98,i,i,119*,i,i
Cc1nnc(SCC(=O)Nc2nccs2)n1C(C)C,.,i,i,i,i,i
CCC[N+]1(CC#CC(O)(c2ccccc2)C2CCCCC2)CCCCC1 (configuration not stated),.,i,i,i,i,i
COc1ccc(/C=C2\SC(=S)N(CC(=O)NC3C=CS(=O)(=O)C3)C2=O)cc1 (configuration not stated),.,i,i,i,i,i
CC1CCN(C(=O)C2CCCN2S(=O)(=O)c2ccc(Cl)cc2)CC1 (configuration not stated),108,i,i,i,i,i
C#CCn1c2ccccc2c2nc3ccccc3nc21,82*,i,i,i,i,i
COc1cccc(-c2cc(C(=O)N3CC4(C)CC3CC(C)(C)C4)no2)c1 (configuration not stated),99,i,i,i,i,i
COc1ccccc1/C=C/C(=O)Nc1ccc(S(=O)(=O)Nc2cc(C)on2)cc1,101,i,i,i,i,i
CN(Cc1ccccc1)C(=O)COC(=O)CCNC(=O)c1ccccc1Cl,.,i,i,i,i,i
O=C(O)c1ccc2c(c1)C1C=CCC1C(c1cc3c(cc1Br)OCO3)N2 (configuration not stated),96,-7*,i,i,i,i
O=C(CC1SC(=O)N(c2ccccc2)C1=O)Nc1ccc(Br)cc1 (configuration not stated),106,i,i,i,i,i
CC(C)CCN1CCN(Cc2ccsc2)CC1CCO (configuration not stated),101,-8*,i,i,i,i
CC12CN(C(=O)c3ccccc3Br)CC(C)(CN(C(=O)c3ccccc3Br)C1)C2=O,.,i,i,i,i,i
COc1ccc(CCNC(=O)c2cc(-c3ccccc3)c(N3CCOCC3)s2)c(OC)c1OC,99,i,i,i,i,i
CCCc1cc(=O)oc2cc(OCC(=O)NCc3cccs3)ccc12,46*,i,i,i,i,i
CSc1ccccc1OCc1cc(C(=O)N(Cc2nccn2C)C(C)C)no1,102,i,i,i,i,i
Cc1ccc(/C=C/C2=NN(Cc3ccc(Cl)c(Cl)c3)C(=O)CC2)cc1,108,i,i,i,i,i
O=C(CN1CCN(Cc2ccccc2)CC1)N=Nc1c(O)[nH]c2ccccc12,101,i,i,i,i,i
COc1ccc(-c2c(NC(=O)c3ccco3)n(-c3ccccc3)nc(C)c2=O)cc1,104,i,i,i,i,i
COc1ccc(C(=O)CSc2nc(=O)n3ccc(C)cc3n2)cc1,57*,.,.,.,.,.
CCOc1cccc2sc(N(CCN(CC)CC)C(=O)c3cccc(N4C(=O)CCC4=O)c3)nc12,107,i,i,i,i,i
SMILES,DSG3 Ab inh,TRPC4 block,TRPC6 inh,TRPC4 agonist,TRPC6 act,TRPC4 PAM
Cc1ccc(CNC(=O)C(N=C2NS(=O)(=O)c3ccccc32)C(C)C)cc1 (configuration not stated),109,.,.,.,.,.
CCOC(=O)C1CCN(C(=O)c2sc3ncnc(N4CCC(C)CC4)c3c2C)CC1,96,i,i,i,i,i
Cc1csc(CN(C)C(=O)CC2C(=O)NCCN2Cc2ccc(Cl)c(F)c2)n1 (configuration not stated),104,i,i,i,i,12*
O=C(NN1CCOCC1)NC12CC3CC(CC(C3)C1)C2,.,i,i,i,i,i
CCCOC(=O)c1cccc(Nc2nc(-c3cccnc3)nc3ccccc23)c1,95,i,i,i,i,i
CCOc1ccc2ncc(C(=O)c3ccc(OC)cc3)c(N3CCN(CC)CC3)c2c1,105,i,i,120*,i,i
CC(C)(C)NS(=O)(=O)c1ccc(CCC(=O)Nc2ccc3c(c2)OCO3)cc1,-0.5*,i,i,i,i,i
Cc1cc(C(=O)CSc2nncn2C)c(C)n1-c1ccccc1,100,i,i,i,i,i
O=C(Cn1c2ccccc2c2nc3n(c(=O)c21)CCS3)Nc1ccccc1C(F)(F)F,93*,i,i,i,i,i
CCOc1ccccc1CN1CCNC(=O)C1CC(=O)NCCc1ccccn1 (configuration not stated),116,i,i,88*,i,i
O=C(NC1CCCCC1)C(c1ccccc1)N(Cc1ccco1)C(=O)c1csnn1 (configuration not stated),86,i,i,i,i,i
Cc1cc(C(C)(C)C)cc(S(=O)(=O)Nc2cccc(C(=O)O)c2)c1C,107,i,i,i,i,16*
COc1ccc(NC(=O)COC(=O)Cc2cccs2)cc1Cl,98,.,.,.,.,.
O=C(c1ccc(-n2cncn2)c([N+](=O)[O-])c1)N1CCN(S(=O)(=O)c2cccc(F)c2)CC1,121,i,i,i,i,i
COc1ccc(/C=C(\C#N)C(=O)OCC(=O)NC2CC2)cc1,58*,i,i,i,i,i
CCCC(=O)Nc1c(-c2ccccc2)c(=O)c(C)nn1-c1ccc(Cl)cc1,92,i,i,78*,i,i
CC(CC(=O)N1CCN(c2ccc(C(F)(F)F)cn2)CC1)n1ccnc1 (configuration not stated),96,i,i,i,i,i
